In ChEMBL document CHEMBL4219260, “Investigation of chemical reactivity of 2-alkoxy-1,4-naphthoquinones and their anticancer activity” (Bioorg Med Chem Lett, 2018):

Legend:
Format in all cases: functional, cell-based
T47D = experiment: Antiproliferative activity against human T47D cells after 72 hrs by CellTiter-Glo assay
Summary of the method: (§1)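 Cells from ATCC, checked mycoplasma-free by PCR, grown in RPMI with 10% FBS, 1% penicillin/streptomycin and 2 mM L-glutamine. Seeded and incubated 24 h, then exposed to 0.3, 1, 3 and 10 μM for 72 h. Viability was read by CellTiter-Glo relative to 0.1% DMSO vehicle. IC50 came from standard curve analysis, with doxorubicin as positive control. Three independent experiments, each in triplicate.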

K562 = experiment: Antiproliferative activity against human K562 cells after 72 hrs by CellTiter-Glo assay; conditions: K562, 72 h; summary of the method: as §1
COLO 205 = experiment: Antiproliferative activity against human COLO205 cells after 72 hrs by CellTiter-Glo assay; conditions: COLO 205, 72 h; summary of the method: as §1

Row | SMILES | IC50 (T47D) [nM] | IC50 (K562) [nM] | IC50 (COLO 205) [nM]
1 | O=C1C(O)=CC(=O)c2c(O)cccc21 | > 10000 | > 10000 | > 10000
2 | COC1=CC(=O)c2cccc(O)c2C1=O | > 10000 | > 10000 | > 10000
3 | NC(=O)COC1=CC(=O)c2c(O)cccc2C1=O | 1700 | 900 | 700
4 | COC(=O)COC1=CC(=O)c2ccccc2C1=O | > 10000 | > 10000 | > 10000
5 | COC1=CC(=O)c2c(OC)cccc2C1=O | > 10000 | > 10000 | > 10000
6 | O=C(O)COC1=CC(=O)c2c(O)cccc2C1=O | > 10000 | > 10000 | > 10000
7 | CN(C)C(=O)COC1=CC(=O)c2c(O)cccc2C1=O | 1000 | 1200 | 1700
8 | COC(=O)COC1=CC(=O)c2c(O)cccc2C1=O | 2200 | 1300 | 1900
9 | COC1=CC(=O)c2c(O)cccc2C1=O | 2000 | 1400 | 2300
10 | O=C1C=C(O)C(=O)c2c(O)cccc21 | > 10000 | > 10000 | > 10000
